Measurements reported in publication PMC9476936 (ACS Pharmacology & Translational Science, 2021).
Where two headings read alike, the source gives them in different places.

Tests used:
ABCB1 = settings: cited from earlier work
human ABCB1 [1] = target: T1, human ABCB1 (Homo sapiens, UniProt P08183); type: biochemical
human ABCG2 [2] = target: T2, human ABCG2 (Homo sapiens, UniProt Q9UNQ0); experiment: Vanadate; type: biochemical; settings: read-out: IC50 for ATPase activity of ABCG2; light activation (+hv) 690 nm, 0.05 J/cm2, 50 mW/cm2; membrane vesicles
T2 sequence (Q9UNQ0 1-655): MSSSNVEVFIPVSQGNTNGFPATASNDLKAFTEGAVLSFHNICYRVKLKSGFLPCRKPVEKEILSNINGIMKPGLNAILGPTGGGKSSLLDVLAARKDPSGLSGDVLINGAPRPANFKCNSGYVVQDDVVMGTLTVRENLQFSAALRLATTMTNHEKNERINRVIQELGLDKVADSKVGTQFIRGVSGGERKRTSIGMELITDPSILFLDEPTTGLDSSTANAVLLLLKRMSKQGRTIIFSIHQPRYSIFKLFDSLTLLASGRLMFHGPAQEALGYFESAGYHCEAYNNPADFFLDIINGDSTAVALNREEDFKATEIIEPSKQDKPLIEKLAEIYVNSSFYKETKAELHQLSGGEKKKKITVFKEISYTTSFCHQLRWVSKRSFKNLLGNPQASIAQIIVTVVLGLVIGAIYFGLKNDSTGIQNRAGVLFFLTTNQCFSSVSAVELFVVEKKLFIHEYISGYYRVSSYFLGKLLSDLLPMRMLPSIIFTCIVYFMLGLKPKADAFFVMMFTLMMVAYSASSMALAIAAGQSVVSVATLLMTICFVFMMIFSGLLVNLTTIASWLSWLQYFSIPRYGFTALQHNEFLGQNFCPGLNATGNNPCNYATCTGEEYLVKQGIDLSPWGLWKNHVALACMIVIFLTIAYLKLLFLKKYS

human ABCB1 [3] = target: T1, human ABCB1; type: biochemical; remark: listed apart in the source
human ABCB1 [4] = target: T1, human ABCB1; type: biochemical; remark: listed apart in the source
human ABCG2 [5] = target: T2, human ABCG2; type: biochemical
Outline: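 Human ABCG2 (N-terminal His10) vesicles from baculovirus-infected High Five cells; 35 μg protein/50 μL in MES-Tris pH 6.8 buffer with 2 mM DTT. Photosensitizer (0–20 μM) added at 37 °C for 3 min, then 690 nm light (0–5 J/cm2, 50 mW/cm2). Fixed 0.5 J/cm2 for the dose series; fixed 2 μM for the fluence series. Denatured at 37 °C for 20 min, 7% Tris-acetate gel, 10 μg/lane, colloidal blue stain, densitometry.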

human ABCB1 [6] = target: T1, human ABCB1; type: biochemical; settings: 2 μM BPD, 690 nm
[7] = 2 μM BPD, light fluence increased from 0 to 5 J/cm2
[8] = BPD 20 μM + light 690 nm, 5 J/cm2, 50 mW/cm2

T1 sequence (P08183 whole entry): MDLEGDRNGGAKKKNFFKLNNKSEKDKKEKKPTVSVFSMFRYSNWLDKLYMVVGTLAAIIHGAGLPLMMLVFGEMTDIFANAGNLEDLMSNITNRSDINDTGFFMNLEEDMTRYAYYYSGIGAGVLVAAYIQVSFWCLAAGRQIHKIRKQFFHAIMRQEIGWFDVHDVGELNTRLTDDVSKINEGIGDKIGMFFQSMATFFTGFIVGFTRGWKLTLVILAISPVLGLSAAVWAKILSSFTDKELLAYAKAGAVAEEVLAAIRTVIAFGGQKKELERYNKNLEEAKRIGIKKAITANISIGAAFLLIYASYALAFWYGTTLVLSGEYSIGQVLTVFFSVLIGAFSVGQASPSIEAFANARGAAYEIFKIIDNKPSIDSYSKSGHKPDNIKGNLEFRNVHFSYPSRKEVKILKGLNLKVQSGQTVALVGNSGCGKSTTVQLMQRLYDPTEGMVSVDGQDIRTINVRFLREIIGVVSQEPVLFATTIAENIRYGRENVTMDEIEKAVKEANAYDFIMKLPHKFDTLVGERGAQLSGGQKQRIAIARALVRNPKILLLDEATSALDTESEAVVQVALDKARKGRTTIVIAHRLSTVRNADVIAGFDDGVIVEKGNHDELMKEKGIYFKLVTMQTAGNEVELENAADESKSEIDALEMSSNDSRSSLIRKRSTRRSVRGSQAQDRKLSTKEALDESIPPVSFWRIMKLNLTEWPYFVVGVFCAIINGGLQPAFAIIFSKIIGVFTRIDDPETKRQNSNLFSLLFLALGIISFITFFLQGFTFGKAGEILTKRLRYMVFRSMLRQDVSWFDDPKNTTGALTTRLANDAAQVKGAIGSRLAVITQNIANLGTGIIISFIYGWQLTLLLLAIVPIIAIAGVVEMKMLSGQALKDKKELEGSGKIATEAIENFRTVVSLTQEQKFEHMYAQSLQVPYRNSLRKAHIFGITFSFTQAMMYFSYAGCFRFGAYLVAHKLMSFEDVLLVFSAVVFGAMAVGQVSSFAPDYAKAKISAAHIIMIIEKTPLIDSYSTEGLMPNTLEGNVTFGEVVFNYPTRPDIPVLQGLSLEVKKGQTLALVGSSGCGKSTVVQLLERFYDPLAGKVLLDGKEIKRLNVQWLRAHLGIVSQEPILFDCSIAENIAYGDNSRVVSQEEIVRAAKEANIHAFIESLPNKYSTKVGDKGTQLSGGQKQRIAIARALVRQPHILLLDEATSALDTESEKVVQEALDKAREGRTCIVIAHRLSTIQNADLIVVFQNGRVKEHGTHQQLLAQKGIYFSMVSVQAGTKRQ

In the case of COc1cc2c(cc1OC)CN(CCc1ccc(NC(=O)c3cccc4c(=O)c5cccc(OC)c5[nH]c34)cc1)CC2 [elacridar], the “concentrations inhibiting both drug transport and ATPase activity of ABCB1” value (ABCB1) is listed as “sub-micromolar concentrations”.

For benzoporphyrin derivative [BPD], the “further reduction of ATPase activity of ABCB1 by light activation” value (human ABCB1 [1]; +hv 690 nm, 0.05 J/cm2, 50 mW/cm2 versus −hv, stated jointly for ABCB1 and ABCG2) was “up to 12 fold”, the IC50 (human ABCB1 [1]; read-out: IC50 for ATPase activity of ABCB1, light activation (+hv) 690 nm, 0.05 J/cm2, 50 mW/cm2, membrane vesicles) was 700 ± 100 nM and the IC50 (human ABCG2 [2]) was 800 ± 100 nM. For the same compound, the “reduction of ATPase activity of ABCB1 in nanodiscs” value (human ABCB1 [3]; absence of light activation) was 51.7 ± 5.3%, the “reduction of ATPase activity of ABCB1 in nanodiscs” value (human ABCB1 [3]; light activation 690 nm, 0.05 J/cm2, 50 mW/cm2) was 97.3 ± 1.3% and the “reduction of monomeric ABCB1 band intensity” value (human ABCB1 [4]; [7]) was 9.1 fold. For the same compound, the “BPD concentration at which ABCB1 aggregation bands became evident” value (human ABCB1 [4]; 0.5 J/cm2, 690 nm) was “higher than 0.5 μM”, the “band corresponding to monomeric ABCB1” value (human ABCB1 [4]; [8]) was “disappeared” and the “intensity of protein band of monomeric (non-aggregated) ABCB1” value (human ABCB1 [4]; BPD alone 20 μM, no light) was “did not alter”. For the same compound, the “reduction of monomeric ABCG2 band intensity” value (human ABCG2 [5]; [7]) was 5.4 fold, the “BPD concentration at which ABCG2 aggregation bands became evident” value (human ABCG2 [5]; 0.5 J/cm2, 690 nm) was “higher than 0.5 μM” and the “band corresponding to monomeric ABCG2” value (human ABCG2 [5]; [8]) was “disappeared”. For the same compound, the “intensity of protein band of monomeric (non-aggregated) ABCG2” value (human ABCG2 [5]; BPD alone 20 μM, no light) was “did not alter”, the “disappearance of protein band corresponding to monomeric ABCB1 in nanodiscs” value (human ABCB1 [6]; 50 mW/cm2, 0.5 J/cm2) was 49.0 ± 2.6% and the “disappearance of protein band corresponding to monomeric ABCB1 in nanodiscs” value (human ABCB1 [6]; 50 mW/cm2, 5 J/cm2) was 88.0 ± 3.5%.

In the case of O[C@@H](COc1cccc2ncccc12)CN1CCN([C@@H]2c3ccccc3[C@@H]3[C@H](c4ccccc42)C3(F)F)CC1 [zosuquidar], the “concentrations inhibiting both drug transport and ATPase activity of ABCB1” value (ABCB1) is given as “sub-micromolar concentrations”.

For COc1cc2c(cc1OC)CN(CCc1ccc(NC(=O)c3cc(OC)c(OC)cc3NC(=O)c3cnc4ccccc4c3)cc1)CC2 [tariquidar], the “concentrations inhibiting both drug transport and ATPase activity of ABCB1” value (ABCB1) is given as “sub-micromolar concentrations”.
